The results in this text go back to ChEMBL document CHEMBL1123964, “Potent, long-acting luteinizing hormone-releasing hormone antagonists containing new synthetic amino acids: N,N'-dialkyl-D-homoarginines” (J Med Chem, 1988).

Experiment [1] concerns the target T1, Gonadotropin-releasing hormone receptor (Rattus norvegicus) (UniProt P30969).
T1 sequence (whole entry): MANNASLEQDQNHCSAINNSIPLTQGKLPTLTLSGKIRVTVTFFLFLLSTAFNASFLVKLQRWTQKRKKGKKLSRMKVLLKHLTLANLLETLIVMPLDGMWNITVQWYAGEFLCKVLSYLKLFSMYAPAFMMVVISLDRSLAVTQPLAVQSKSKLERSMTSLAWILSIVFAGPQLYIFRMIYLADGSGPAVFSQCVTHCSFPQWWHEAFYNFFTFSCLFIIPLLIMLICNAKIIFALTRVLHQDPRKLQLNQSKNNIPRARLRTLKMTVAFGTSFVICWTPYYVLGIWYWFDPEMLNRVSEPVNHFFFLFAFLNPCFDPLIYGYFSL
Briefly: Antiovulatory activity on proestrus was measured by administering as a solution in 50% propylene glycol / 0.9% saline in rat. Type of experiment: functional.

The target in experiment [2] is T1, Gonadotropin-releasing hormone receptor (Rattus norvegicus). Briefly: Antiovulatory activity on diestrus II following administration as a solution in corn oil (24h earlier) in rat. The experiment is classed as functional, organism-based. The method in brief:
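Female rats with at least two normal 4-day cycles before the test cycle were selected. They received the analogue sc in corn oil at noon on diestrus II, 24 h before the proestrus dosing time. On the morning of expected estrus the oviducts were examined under a dissecting microscope, and freshly ovulated eggs were counted. ED50 was taken from percent ovulating versus log-dose, with 10 rats per dose group and usually three or more dose groups.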

Structures are written as SMILES. Square brackets hold non-standard residues; d marks the D form. Peptide text beside a SMILES is read from it. d(hArg(Et2)) = CCN=C(NCC)NCCCC[C@@H](N)C(=O)O; dPhe(4-Cl) = N[C@H](Cc1ccc(Cl)cc1)C(=O)O; d2Nal = N[C@H](Cc1ccc2ccccc2c1)C(=O)O

Regarding `CC/N=C(\NCCCC[C@@H](NC(=O)[C@H](Cc1ccc(O)cc1)NC(=O)[C@H](CO)NC(=O)[C@@H](Cc1c[nH]c2ccccc12)NC(=O)[C@@H](Cc1ccc(Cl)cc1)NC(=O)[C@@H](Cc1ccc(Cl)cc1)NC(C)=O)C(=O)N[C@@H](CC(C)C)C(=O)N[C@@H](CCCN=C(N)N)C(=O)N1CCC[C@H]1C(=O)NCC(N)=O)NCCCN(C)C`, the ED50 (ug injection-1) in experiment [1] was > 2. In the case of `CCNC(=NCCCC[C@@H](NC(=O)[C@H](Cc1ccc(O)cc1)NC(=O)[C@H](CO)NC(=O)[C@@H](Cc1c[nH]c2ccccc12)NC(=O)[C@@H](Cc1ccc(Cl)cc1)NC(=O)[C@@H](Cc1ccc2ccccc2c1)NC(C)=O)C(=O)N[C@@H](Cc1c[nH]c2ccccc12)C(=O)N[C@@H](CCCN=C(N)N)C(=O)N1CCC[C@H]1C(=O)N[C@H](C)C(N)=O)NCC`, the ED50 (ug injection-1) in experiment [1] came to 1.2. In the case of `CC(=O)N[C@H](Cc1ccc(Cl)cc1)C(=O)N[C@H](Cc1ccc(Cl)cc1)C(=O)N[C@H](Cc1c[nH]c2ccccc12)C(=O)N[C@@H](CO)C(=O)N[C@@H](Cc1ccc(O)cc1)C(=O)N[C@H](CCCCN=C(NC(C)C)NC(C)C)C(=O)N[C@@H](CC(C)C)C(=O)N[C@@H](CCCN=C(N)N)C(=O)N1CCC[C@H]1C(=O)N[C@H](C)C(N)=O`, the ED50 (ug injection-1) in experiment [1] is 16; in experiment [2], > 16.

`CCNC(=NCCCC[C@H](NC(=O)[C@H](CO)NC(=O)[C@@H](Cc1c[nH]c2ccccc12)NC(=O)[C@@H](Cc1ccc(Cl)cc1)NC(=O)[C@@H](Cc1ccc2ccccc2c1)NC(C)=O)C(=O)N[C@H](Cc1ccc(O)cc1)C(=O)N[C@@H](CC(C)C)C(=O)N[C@@H](CCCN=C(N)N)C(=O)N1CCC[C@H]1C(=O)N[C@H](C)C(N)=O)NCC` came in with an ED50 (ug injection-1) in experiment [1] of 1.7.

In the case of `CCNC(=NCCCC[C@@H](NC(=O)[C@H](Cc1ccc(O)cc1)NC(=O)[C@H](CO)NC(=O)[C@@H](Cc1cccnc1)NC(=O)[C@@H](Cc1ccc(Cl)cc1)NC(=O)[C@@H](Cc1ccc2ccccc2c1)NC(C)=O)C(=O)N[C@@H](CC(C)C)C(=O)N[C@@H](CCCN=C(N)N)C(=O)N1CCC[C@H]1C(=O)N[C@H](C)C(N)=O)NCC`, the values for the ED50 (ug injection-1) in experiment [1] and in experiment [2] were 0.6 and > 4, respectively.

On to `CCCNC(=NCCCC[C@@H](NC(=O)[C@H](Cc1ccc(O)cc1)NC(=O)[C@H](CO)NC(=O)[C@@H](Cc1ccc2ccccc2c1)NC(=O)[C@@H](Cc1ccc(F)cc1)NC(=O)[C@@H](Cc1ccc2ccccc2c1)NC(C)=O)C(=O)N[C@@H](CC(C)C)C(=O)N[C@@H](CCCN=C(N)N)C(=O)N1CCC[C@H]1C(=O)NCC(N)=O)NCCC`, for which the ED50 (ug injection-1) in experiment [1] is 7.5. Regarding `CCNC(=NCCCC[C@@H](NC(=O)[C@H](Cc1ccc(O)cc1)NC(=O)[C@H](CO)NC(=O)[C@@H](Cc1c[nH]c2ccccc12)NC(=O)[C@@H](Cc1ccc(Cl)cc1)NC(=O)[C@@H](Cc1ccc2ccccc2c1)NC(C)=O)C(=O)N[C@@H](CC(C)C)C(=O)N[C@@H](CCCN=C(N)N)C(=O)N1CCC[C@H]1C(=O)NNC(N)=O)NCC`, the values for the ED50 (ug injection-1) in experiment [1] and in experiment [2] were 0.55 and 9.5, respectively. In experiment [1], `CCNC(=NCCCC[C@H](NC(=O)[C@H](CO)NC(=O)[C@@H](Cc1c[nH]c2ccccc12)NC(=O)[C@@H](Cc1ccc(Cl)cc1)NC(=O)[C@@H](Cc1ccc2ccccc2c1)NC(C)=O)C(=O)N[C@H](Cc1ccc2ccccc2c1)C(=O)N[C@@H](CC(C)C)C(=O)N[C@@H](CCCN=C(N)N)C(=O)N1CCC[C@H]1C(=O)N[C@H](C)C(N)=O)NCC` yielded an ED50 (ug injection-1) of 1.6. Turning to `CCNC(=NCCCC[C@@H](NC(=O)[C@H](Cc1ccc(O)cc1)NC(=O)[C@H](CO)NC(=O)[C@@H](Cc1c[nH]c2ccccc12)NC(=O)[C@@H](Cc1ccc(Cl)cc1)NC(=O)[C@@H](Cc1ccc2ccccc2c1)NC(C)=O)C(=O)N[C@@H](Cc1ccccc1)C(=O)N[C@@H](CCCN=C(N)N)C(=O)N1CCC[C@H]1C(=O)N[C@H](C)C(N)=O)NCC` (Ac-[d2Nal][dPhe(4-Cl)][dW]SY[d(hArg(Et2))]FRP[dA]-NH2), the ED50 (ug injection-1) in experiment [1] worked out at 0.75; in experiment [2], 8. As for `CCNC(=NCCCC[C@@H](NC(=O)[C@H](Cc1ccc(O)cc1)NC(=O)[C@H](CO)NC(=O)[C@@H](Cc1ccncc1)NC(=O)[C@@H](Cc1ccc(Cl)cc1)NC(=O)[C@@H](Cc1ccc2ccccc2c1)NC(C)=O)C(=O)N[C@@H](CC(C)C)C(=O)N[C@@H](CCCN=C(N)N)C(=O)N1CCC[C@H]1C(=O)N[C@H](C)C(N)=O)NCC`, the ED50 (ug injection-1) in experiment [1] came to 1.7. Consider `CCCCNC(=NCCCC[C@@H](NC(=O)[C@H](Cc1ccc(O)cc1)NC(=O)[C@H](CO)NC(=O)[C@@H](Cc1c[nH]c2ccccc12)NC(=O)[C@@H](Cc1ccc(Cl)cc1)NC(=O)[C@@H](Cc1ccc2ccccc2c1)NC(C)=O)C(=O)N[C@@H](CC(C)C)C(=O)N[C@@H](CCCN=C(N)N)C(=O)N1CCC[C@H]1C(=O)N[C@H](C)C(N)=O)NCCCC`, for which the values for the ED50 (ug injection-1) in experiment [1] and in experiment [2] were 3.4 and > 16, respectively. With `CCCCCCNC(=NCCCC[C@@H](NC(=O)[C@H](Cc1ccc(O)cc1)NC(=O)[C@H](CCCN)NC(=O)[C@@H](Cc1c[nH]c2ccccc12)NC(=O)[C@@H](Cc1ccc(Cl)cc1)NC(=O)[C@@H](Cc1ccc(Cl)cc1)NC(C)=O)C(=O)N[C@@H](CC(C)C)C(=O)N[C@@H](CCCN=C(N)N)C(=O)N1CCC[C@H]1C(=O)N[C@H](C)C(N)=O)NCCCCCC`, the ED50 (ug injection-1) in experiment [1] is > 16. `CCNC(=O)[C@@H]1CCCN1C(=O)[C@H](CCCN=C(N)N)NC(=O)[C@H](CC(C)C)NC(=O)[C@@H](CCCCN=C(NCC)NCC)NC(=O)[C@H](Cc1ccc(O)cc1)NC(=O)[C@H](CO)NC(=O)[C@@H](Cc1c[nH]c2ccccc12)NC(=O)[C@@H](Cc1ccc(Cl)cc1)NC(=O)[C@@H](Cc1ccc2ccccc2c1)NC(C)=O`: the ED50 (ug injection-1) was 2.4 in experiment [1] and > 16 in experiment [2]. On the same counts, the results for `CCNC(=NCCCC[C@@H](NC(=O)[C@H](Cc1ccc(O)cc1)NC(=O)[C@H](CO)NC(=O)[C@@H](Cc1c[nH]c2ccccc12)NC(=O)[C@@H](Cc1ccc(Cl)cc1)NC(=O)[C@@H](Cc1ccc2ccccc2c1)NC(C)=O)C(=O)N[C@@H](CC(C)C)C(=O)N[C@@H](CCCN=C(N)N)C(=O)N1CCC[C@H]1C(=O)N[C@H](C)C(N)=O)NCC` (stereo in doubt; 25) are 0.5 and < 4. With `CCNC(=NCCCC[C@H](NC(=O)[C@H](CO)NC(=O)[C@@H](Cc1c[nH]c2ccccc12)NC(=O)[C@@H](Cc1ccc(Cl)cc1)NC(=O)[C@@H](Cc1ccc2ccccc2c1)NC(C)=O)C(=O)N[C@H](Cc1ccc(O)cc1)C(=O)N[C@@H](Cc1c[nH]c2ccccc12)C(=O)N[C@@H](CCCN=C(N)N)C(=O)N1CCC[C@H]1C(=O)N[C@H](C)C(N)=O)NCC`, the ED50 (ug injection-1) in experiment [1] was 11.5. Consider `CCCCCCNC(=NCCCC[C@@H](NC(=O)[C@H](Cc1ccc(O)cc1)NC(=O)[C@H](CO)NC(=O)[C@@H](Cc1c[nH]c2ccccc12)NC(=O)[C@@H](Cc1ccc(F)cc1)NC(=O)[C@@H](CO)NC(C)=O)C(=O)N[C@@H](CC(C)C)C(=O)N[C@@H](CCCN=C(N)N)C(=O)N1CCC[C@H]1C(=O)NCC(N)=O)NCCCCCC`, for which the ED50 (ug injection-1) in experiment [1] was determined as 16. In experiment [1], `CCNC(=NCCCC[C@@H](NC(=O)[C@H](Cc1ccc(O)cc1)NC(=O)[C@H](CO)NC(=O)[C@@H](Cc1ccc2ccccc2c1)NC(=O)[C@@H](Cc1ccc(Cl)cc1)NC(=O)[C@@H](Cc1c[nH]c2ccccc12)NC(C)=O)C(=O)N[C@@H](CC(C)C)C(=O)N[C@@H](CCCN=C(N)N)C(=O)N1CCC[C@H]1C(=O)N[C@H](C)C(N)=O)NCC` returned an ED50 (ug injection-1) of 5.5. `CCNC(=NCCCC[C@@H](NC(=O)[C@H](Cc1ccc(O)cc1)NC(=O)[C@H](CO)NC(=O)[C@@H](Cc1cccnc1)NC(=O)[C@@H](Cc1ccc(F)cc1)NC(=O)[C@@H](Cc1ccc2ccccc2c1)NC(C)=O)C(=O)N[C@@H](CC(C)C)C(=O)N[C@@H](CCCN=C(N)N)C(=O)N1CCC[C@H]1C(=O)N[C@H](C)C(N)=O)NCC` registered an ED50 (ug injection-1) in experiment [1] of 0.7. Same read-out and setting: next, `CCNC(=NCCCC[C@H](NC(=O)[C@H](CO)NC(=O)[C@@H](Cc1c[nH]c2ccccc12)NC(=O)[C@@H](Cc1ccc(Cl)cc1)NC(=O)[C@@H](CCCCN=C(NCC)NCC)NC(C)=O)C(=O)N[C@H](Cc1ccc(O)cc1)C(=O)N[C@@H](Cc1c[nH]c2ccccc12)C(=O)N[C@@H](CCCN=C(N)N)C(=O)N1CCC[C@H]1C(=O)N[C@H](C)C(N)=O)NCC`: > 16; `CCNC(=NCCCC[C@@H](NC(=O)[C@H](Cc1ccc(O)cc1)NC(=O)[C@H](CO)NC(=O)[C@@H](Cc1c[nH]c2ccccc12)NC(=O)[C@@H](Cc1ccc(F)cc1)NC(=O)[C@@H](Cc1ccc2ccccc2c1)NC(C)=O)C(=O)N[C@@H](CC(C)C)C(=O)N[C@@H](CCCN=C(N)N)C(=O)N1CCC[C@H]1C(=O)NCC(N)=O)NCCCN(C)C`: > 2; `CCNC(=NCCCC[C@@H](NC(C)=O)C(=O)N[C@H](Cc1ccc(Cl)cc1)C(=O)N[C@H](Cc1c[nH]c2ccccc12)C(=O)N[C@@H](CO)C(=O)N[C@@H](Cc1ccc(O)cc1)C(=O)N[C@H](Cc1ccc2ccccc2c1)C(=O)N[C@@H](CC(C)C)C(=O)N[C@@H](CCCN=C(N)N)C(=O)N1CCC[C@H]1C(=O)N[C@H](C)C(N)=O)NCC`: 8.

The compound `CCNC(=NCCCC[C@@H](NC(=O)[C@H](Cc1ccc(O)cc1)NC(=O)[C@H](CO)NC(=O)[C@@H](Cc1c[nH]c2ccccc12)NC(=O)[C@@H](Cc1ccc(F)cc1)NC(=O)[C@@H](Cc1ccc2ccccc2c1)NC(C)=O)C(=O)N[C@@H](CC(C)C)C(=O)N[C@@H](CCCN=C(N)N)C(=O)N1CCC[C@H]1C(=O)N[C@H](C)C(N)=O)NCC` yielded an ED50 (ug injection-1) in experiment [1] of 0.4.
